Screening data as filed in PubChem BioAssay.
This is a sample that favours compounds with a hit; in the whole collection about 2.9% have one here.
iPSC survival up – enhancers of single-cell hiPSC survival, primary screen, ATPlite luminescence | 100% = ROCK inhibitor wells, 0% = DMSO | survival enhancement, % at 20 µM | 360,000 compounds, 0.044% hits; in the data active = survival enhancement above about 18%;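 also: cells exposed to compounds for 16 hours before the ATP read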
Rev-erbA mod – modulators of Rev-erb alpha DNA binding, primary screen, biochemical, FITC-DNA, fluorescence polarization, uHTS; Nuclear receptor subfamily 1 group D member 1 (Homo sapiens), P20393; Rev-erbα–FITC-DNA binding, 90 min; activity, % at 10 µM; 370,000 compounds, 0.79% hits;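 active = activity above about 14%, limit read from the data; passing the limit was not always enough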
Target sequence (P20393 whole entry, looked up): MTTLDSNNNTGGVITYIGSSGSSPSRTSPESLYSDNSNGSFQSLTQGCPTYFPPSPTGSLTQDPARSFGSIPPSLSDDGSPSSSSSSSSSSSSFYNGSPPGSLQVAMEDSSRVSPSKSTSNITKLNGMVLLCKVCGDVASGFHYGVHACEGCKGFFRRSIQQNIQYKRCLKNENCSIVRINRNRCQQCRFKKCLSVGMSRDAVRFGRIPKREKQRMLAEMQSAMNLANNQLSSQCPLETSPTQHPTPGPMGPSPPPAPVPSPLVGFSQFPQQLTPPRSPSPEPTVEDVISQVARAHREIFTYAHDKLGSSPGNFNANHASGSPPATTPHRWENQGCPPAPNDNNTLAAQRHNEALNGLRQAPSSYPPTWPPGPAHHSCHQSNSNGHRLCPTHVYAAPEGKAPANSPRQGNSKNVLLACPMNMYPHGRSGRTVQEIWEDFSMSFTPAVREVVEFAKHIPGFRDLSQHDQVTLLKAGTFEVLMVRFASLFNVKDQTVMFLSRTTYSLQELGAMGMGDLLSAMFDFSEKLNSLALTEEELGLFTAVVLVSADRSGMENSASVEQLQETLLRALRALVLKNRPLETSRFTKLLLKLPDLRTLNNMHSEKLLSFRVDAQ
MIN6 prolif – inducers of MIN6 beta-cell proliferation, primary screen, ATP luminescence, uHTS | AID 2380, 2010 | proliferation, % at 10 µM | 330,000 compounds, 0.29% hits | MIN6 cells proliferation, ATPlite luminescence, 48 h; cells starved in 0.2% serum; 100% = growth in 10% serum;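 active = compounds whose signal lies at least 3.5 SD above the mean of all wells on their plate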
T cruzi repl – inhibitors of intracellular T. cruzi growth, primary screen, luminescence, NIH3T3 host cells; inhibition, % (no concentration beside the values); AID 1885, 2009; T. cruzi beta-gal in NIH3T3, 90 h; 300,000 compounds, 1.4% hits;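 active = mean inhibition across valid replicates above about 55%, limit read from the data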;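 also: signal also drops with host cell toxicity which is not excluded here; higher percent means less beta-gal luminescence so fewer parasites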
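Read-out: Parasite load inhibition, % | Test system: Mouse NIH/3T3 fibroblasts infected with β-gal-expressing T. cruzi Tulahuen C4 | Amount: 5,000 cells/well | Medium: DMEM, 2% fetal bovine serum | Signal: GalScreen β-gal luminescence, detergent lysis, 60 min | Timing: 3 h attach, ≥90 h co-culture | Also added: Tulahuen C4 trypomastigotes, 5000/well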
PG9 binder – binders of HIV-1 gp120 antibody PG9, primary screen, biochemical, TR-FRET; HIV-1 gp120 / PG9 antibody interaction; TR-FRET gp120-PG9 antibody binding; inhibition, % at 6.7 µM; 360,000 compounds, 0.43% hits; AID 624416, 2012; in the data active = inhibition above about 8.5%
H9c2 TAG inh – inhibitors of triacylglycerol accumulation, primary screen, cell-based, uHTS, fluorescence, H9c2. H9c2 cells, Nile Red lipid (TAG) fluorescence; cells loaded with 200 µM oleic acid. inhibition, % at 12.5 µM. 230,000 compounds, 0.66% hits. AID 651582, 2012;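 active = pattern-corrected inhibition of lipid staining of at least 50% with the nuclear-stain viability signal not falling by more than 50%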
TAG conf – triacylglycerol accumulation inhibitors, retest, confirmation, cell-based, single concentration, Nile Red fluorescence, H9c2; shares compounds with H9c2 TAG inh; 990 compounds, 71% hits; H9c2 lipid accumulation; cells loaded with 200 µM oleic acid; inhibition, % at 12.5 µM;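 active = mean inhibition across replicates of 40% or more; inactive = mean inhibition below 40%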
A number is an active result; . = inactive; ? = inconclusive; / = no result given.

SMILES	iPSC survival up	Rev-erbA mod	MIN6 prolif	T cruzi repl	PG9 binder	H9c2 TAG inh	TAG conf
CC(C)c1ccc(C2C3=C(COC3=O)Nc3cc4c(cc32)OCO4)cc1 (stereo unspecified)	.	.	.	.	.	54	.
CNC(=O)c1[nH]cnc1C(=O)Nc1cccc(C)c1	.	.	.	/	.	/	/
COc1ccc(CNC(=O)/C=C/c2ccc(OCCCF)cc2)cc1	.	.	.	.	.	55.6	.
Cc1ccc(NC(=O)CSc2nc3ccc(Nc4nc(N5CCOCC5)nc(N5CCOCC5)n4)cc3s2)cc1	.	.	.	/	.	84	86
Cc1cc(Cl)ccc1OCC(=O)N1CCCCC1	.	.	.	.	.	.	/
O=C1C(NS(=O)(=O)c2cccs2)=C(N2CCN(c3cccc(C(F)(F)F)c3)CC2)C(=O)c2ccccc21	.	.	.	.	.	60	78
COc1cc(NC(=O)CN2C(=O)CN(C)C2=O)c(C)cc1[N+](=O)[O-]	.	.	.	.	.	.	/
OCCN1CCN(CC(O)COc2ccc(Cl)cc2)CC1 (stereo unspecified)	.	.	.	.	.	.	/
N=c1n(CCO)c2ccccc2n1CCOc1ccc(Cl)cc1Cl	.	.	.	.	.	91	64
CCN1CCN(Cc2cccc(Oc3ccc(Cl)cc3)c2)CC1	.	.	.	?	.	/	/
C#CCN(C[C@H]1[C@H](OC(=O)NCC2CCCCC2)[C@H](OC(=O)NCC2CCCCC2)C[C@@H](C(=O)OC)[C@H]1C(=O)OC)S(=O)(=O)c1ccc(C)cc1	.	.	/	/	.	82	89
C=C1c2ccccc2O[C@H](C(=O)OCC)[C@@H]1C1CCCCC1	.	.	/	/	.	.	/
COc1ccc(-c2csc3nc(-c4cccnc4)nc(N4CCC(C(N)=O)CC4)c23)cc1OC	.	.	.	.	.	/	/
CCCCCCC(=O)NC1CCCCN(Cc2ccccc2C)C1=O (stereo unspecified)	/	.	/	/	/	/	/
Cc1ccc2c(c1)N(C(=O)CCC(=O)NCCCN1CCC(Cc3ccccc3)CC1)CCO2	.	.	.	.	.	61	60
NC(Cc1ccc(F)cc1)c1csc(Nc2ccc(C(F)(F)F)cn2)n1 (stereo unspecified)	.	.	/	/	.	90	74
O=C(COc1ccc2c(-c3ccccc3)cc(=O)oc2c1)NC(Cc1c[nH]c2ccccc12)C(=O)O (stereo unspecified)	.	.	.	/	.	.	/
Cc1onc(-c2ccccc2)c1-c1csc(N/N=C/c2ccccc2Cl)n1	.	.	.	/	.	.	/
O=c1c2ccccc2sn1-c1ccc(S(=O)(=O)N2CCCCC2)cc1	.	.	.	.	.	/	/
COc1ccc(NS(=O)(=O)c2cc(C)ccc2NC(=O)c2cc(C)oc2C)cc1	.	.	.	.	.	62	79
O=C(NCc1ccco1)c1cccn2c(=O)c3sccc3nc12	.	.	.	.	.	/	/
CCCCN1C=C(C(=O)OC)C(c2ccccc2C(F)(F)F)C(C(=O)OC)=C1	.	.	.	.	.	54	.
CCc1nnc(NS(=O)(=O)c2ccc(NC(=O)c3ccc([N+](=O)[O-])s3)cc2)s1	.	.	/	/	.	66.9	.
CCN(Cc1cc2ccccc2[nH]c1=O)C(=O)c1cccnc1	.	.	.	.	.	/	/
Cc1noc(C)c1CSCC(=O)N(C)CC(=O)Nc1ccc(F)cc1	.	.	.	.	.	.	/
